What was measured:
Type in all cases: functional
[1] = tested on: HCT-116; experiment: Cytotoxicity against human HCT116 cells after 48 hrs by SRB assay; conditions: HCT-116, 48 h
In short: (§1)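 Run at NCI: cell lines exposed 48 h to a range of concentrations, with untreated controls under identical conditions. Growth measured by sulforhodamine B staining with colorimetric read-out. Percent growth computed from test, time-zero and control absorbances. GI50, TGI and LC50 read from PG versus log10 molar concentration as the concentrations giving PG = 50, 0 and -50.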

[2] = tested on: HCT-15; experiment: Cytotoxicity against human HCT15 cells after 48 hrs by SRB assay; conditions: HCT-15, 48 h; in short: as §1
[3] = tested on: SF-295; experiment: Cytotoxicity against human SF295 cells after 48 hrs by SRB assay; conditions: SF-295, 48 h; in short: as §1
[4] = tested on: SF-539; experiment: Cytotoxicity against human SF539 cells after 48 hrs by SRB assay; conditions: SF-539, 48 h; in short: as §1
[5] = tested on: UACC-62; experiment: Cytotoxicity against human UACC62 cells after 48 hrs by SRB assay; conditions: UACC-62, 48 h; in short: as §1
[6] = tested on: IGROV-1; experiment: Cytotoxicity against human IGROV1 cells after 48 hrs by SRB assay; conditions: IGROV-1, 48 h; in short: as §1
[7] = tested on: OVCAR-3; experiment: Cytotoxicity against human OVCAR-3 cells after 48 hrs by SRB assay; conditions: OVCAR-3, 48 h; in short: as §1
[8] = tested on: OVCAR-5; experiment: Cytotoxicity against human OVCAR5 cells after 48 hrs by SRB assay; conditions: OVCAR-5, 48 h; in short: as §1
[9] = tested on: SK-OV-3; experiment: Cytotoxicity against human SKOV3 cells after 48 hrs by SRB assay; conditions: SK-OV-3, 48 h; in short: as §1
[10] = tested on: A498; experiment: Cytotoxicity against human A498 cells after 48 hrs by SRB assay; conditions: A498, 48 h; in short: as §1
[11] = tested on: CAKI-1; experiment: Cytotoxicity against human CAKI1 cells after 48 hrs by SRB assay; conditions: CAKI-1, 48 h; in short: as §1
[12] = tested on: RXF 393; experiment: Cytotoxicity against human […] cells after 48 hrs by SRB assay; conditions: RXF 393, 48 h; in short: as §1
[13] = tested on: TK-10; experiment: Cytotoxicity against human TK10 cells after 48 hrs by SRB assay; conditions: TK-10, 48 h; in short: as §1
[14] = tested on: UO-31; experiment: Cytotoxicity against human UO31 cells after 48 hrs by SRB assay; conditions: UO-31, 48 h; in short: as §1
[15] = tested on: DU-145; experiment: Cytotoxicity against human DU145 cells after 48 hrs by SRB assay; conditions: DU-145, 48 h; in short: as §1
[16] = tested on: MCF7; experiment: Cytotoxicity against human MCF7 cells after 48 hrs by SRB assay; conditions: MCF7, 48 h; in short: as §1
[17] = tested on: MDA-MB-231; experiment: Cytotoxicity against human MDA-MB-231 cells after 48 hrs by SRB assay; conditions: MDA-MB-231, 48 h; in short: as §1
[18] = Cytotoxicity against human HS 578T cells after 48 hrs by SRB assay; in short: as §1
[19] = tested on: MDA-MB-435; experiment: Cytotoxicity against human MDA-MB-435 cells after 48 hrs by SRB assay; conditions: MDA-MB-435, 48 h; in short: as §1
[20] = tested on: MDA-N; experiment: Cytotoxicity against human MDA-N cells after 48 hrs by SRB assay; in short: as §1
[21] = tested on: T47D; experiment: Cytotoxicity against human T47D cells after 48 hrs by SRB assay; in short: as §1
[22] = tested on: SK-MEL-28; experiment: Cytotoxicity against human SK-MEL-28 cells after 48 hrs by SRB assay; conditions: SK-MEL-28, 48 h; in short: as §1
[23] = tested on: SNB-19; experiment: Cytotoxicity against human SNB19 cells after 48 hrs by SRB assay; conditions: SNB-19, 48 h
In short: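 Run at NCI: cells exposed 48 h to a range of concentrations, with untreated controls under identical conditions. Growth measured by sulforhodamine B staining with colorimetric read-out. Percent growth (PG) calculated from absorbance at 48 h with drug, at time zero, and at 48 h without drug. Log molar concentration plotted against PG; GI50 at PG = 50, TGI at PG = 0, LC50 at PG = −50.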

[24] = tested on: SK-MEL-2; experiment: Cytotoxicity against human SK-MEL-2 cells after 48 hrs by SRB assay; conditions: SK-MEL-2, 48 h; in short: as §1
[25] = tested on: U-251; experiment: Cytotoxicity against human U251 cells after 48 hrs by SRB assay; conditions: U-251, 48 h; in short: as §1
[26] = tested on: MOLT-4; experiment: Cytotoxicity against human MOLT4 cells after 48 hrs by SRB assay; conditions: MOLT-4, 48 h; in short: as §1
[27] = tested on: RPMI-8226; experiment: Cytotoxicity against human RPMI8226 cells after 48 hrs by SRB assay; conditions: RPMI-8226, 48 h; in short: as §1
[28] = tested on: EKVX; experiment: Cytotoxicity against human EKVX cells after 48 hrs by SRB assay; in short: as §1
[29] = read-out: Log LC50 (the source's name) (converted)

For `CC(=O)O[C@@H]1C#C/C=C\C#CC[C@H]2C(=O)N(C(=O)OC(C)(C)C)[C@H]12`, the GI50 [1] was 25.7 µM, the CC50 [1, 29] was > 100 µM and the TGI ([1]; read-out: Log TGI (converted)) was > 100 µM. For the same compound, the CC50 [2, 29] was > 100 µM, the TGI ([2]; read-out: Log TGI (converted)) was > 100 µM and the GI50 ([2]; read-out: pGI50 (converted)) was 40.7 µM. The GI50 [3] was 30.9 µM, the CC50 [3, 29] was > 100 µM and the TGI ([3]; read-out: Log TGI (converted)) was > 100 µM. The GI50 [4] was 0.724 µM, the CC50 [4, 29] was 25.7 µM and the TGI ([4]; read-out: Log TGI (converted)) was 5.37 µM. The GI50 [5] was 21.4 µM, the CC50 [5, 29] was > 100 µM and the TGI ([5]; read-out: Log TGI (converted)) was > 100 µM. For the same compound, the GI50 [6] was 19.5 µM, the CC50 [6, 29] was > 100 µM and the TGI ([6]; read-out: Log TGI (converted)) was > 100 µM. For the same compound, the GI50 [7] was 61.7 µM, the CC50 [7, 29] was > 100 µM and the TGI ([7]; read-out: Log TGI (converted)) was > 100 µM. The GI50 [8] was > 100 µM, the CC50 [8, 29] was > 100 µM and the TGI ([8]; read-out: Log TGI (converted)) was > 100 µM. The GI50 [9] was 87.1 µM, the CC50 [9, 29] was > 100 µM and the TGI ([9]; read-out: Log TGI (converted)) was > 100 µM. The GI50 [10] was 17 µM, the CC50 [10, 29] was > 100 µM and the TGI ([10]; read-out: Log TGI (converted)) was 97.7 µM. The GI50 [11] was 0.355 µM, the CC50 [11, 29] was 60.3 µM and the TGI ([11]; read-out: Log TGI (converted)) was 6.46 µM. For the same compound, the GI50 [12] was 20.4 µM, the CC50 [12, 29] was > 100 µM and the TGI ([12]; read-out: Log TGI (converted)) was 69.2 µM. For the same compound, the GI50 [13] was 35.5 µM, the CC50 [13, 29] was > 100 µM and the TGI ([13]; read-out: Log TGI (converted)) was > 100 µM. The GI50 [14] was 5.89 µM, the CC50 [14, 29] was > 100 µM and the TGI ([14]; read-out: Log TGI (converted)) was > 100 µM. For the same compound, the GI50 [15] was 16.2 µM, the CC50 [15, 29] was > 100 µM and the TGI ([15]; read-out: Log TGI (converted)) was 56.2 µM. For the same compound, the GI50 [16] was 1.1 µM, the CC50 [16, 29] was > 100 µM and the TGI ([16]; read-out: Log TGI (converted)) was > 100 µM. The GI50 [17] was > 100 µM, the CC50 [17, 29] was > 100 µM and the TGI ([17]; read-out: Log TGI (converted)) was > 100 µM. The GI50 [18] was 53.7 µM, the CC50 [18, 29] was > 100 µM and the TGI ([18]; read-out: Log TGI (converted)) was > 100 µM. The GI50 [19] was > 100 µM, the CC50 [19, 29] was > 100 µM and the TGI ([19]; read-out: Log TGI (converted)) was > 100 µM. For the same compound, the GI50 [20] was 87.1 µM, the CC50 [20, 29] was > 100 µM and the TGI ([20]; read-out: Log TGI (converted)) was > 100 µM. The GI50 [21] was 100 µM, the CC50 [21, 29] was > 100 µM and the TGI ([21]; read-out: Log TGI (converted)) was > 100 µM. For the same compound, the GI50 [22] was 87.1 µM, the CC50 [22, 29] was > 100 µM and the TGI ([22]; read-out: Log TGI (converted)) was > 100 µM. For the same compound, the CC50 [23, 29] was > 100 µM, the TGI ([23]; read-out: Log TGI (converted)) was > 100 µM and the GI50 [24] was 47.9 µM. The CC50 [24, 29] was > 100 µM, the TGI ([24]; read-out: Log TGI (converted)) was > 100 µM and the GI50 [25] was 16.2 µM. For the same compound, the CC50 [25, 29] was > 100 µM, the TGI ([25]; read-out: Log TGI (converted)) was > 100 µM and the GI50 [26] was 0.407 µM. The CC50 [26, 29] was > 100 µM, the TGI ([26]; read-out: Log TGI (converted)) was > 100 µM and the GI50 [27] was 17.8 µM. The CC50 [27, 29] was > 100 µM, the TGI ([27]; read-out: Log TGI (converted)) was > 100 µM and the GI50 [28] was > 100 µM. For the same compound, the CC50 [28, 29] was > 100 µM and the TGI ([28]; read-out: Log TGI (converted)) was > 100 µM.
